Values joined by “and” are separate entries in the source; they are usually repeats but may differ in a detail not shown here. Equal entries are not always repeated.
Tested on: U2OS
Experiment: Multiplex assay against U2OS
Type: toxicity, cell-based
Conditions: human
In short: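 Values for tubulin, mitochondrial-mass and membrane-permeability phenotypes are per cents of cells with healthy nuclei. These cells were identified by CellPathfinder machine-learning gating of live cells that had been stained at seeding with Hoechst33342, BioTracker Green Microtubule Cytoskeleton Dye, MitoTracker Red and Annexin V Alexa Fluor 680 and imaged on a CQ1 microscope at 37°C and 5% CO2 after compound addition. The gating first set Hoechst high-intensity objects apart from normal cells, then split normal cells into healthy, pyknosed or fragmented nuclei, and pyknosed cells into mitotic or apoptotic.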

[1] = 12 h, 1 µM, compound concentration 1 uM
[2] = 12 h, 10 µM, compound concentration 10 uM
[3] = 24 h, 1 µM, compound concentration 1 uM
[4] = 24 h, 10 µM, compound concentration 10 uM
[5] = 48 h, 1 µM, compound concentration 1 uM
[6] = 48 h, 10 µM, compound concentration 10 uM

## CCCCC1=NC2(CCCC2)C(=O)N1Cc1ccc(-c2ccccc2-c2nnn[nH]2)cc1 [IRBESARTAN]
[1]
  Population Apoptotic (%): 83% and 77%
  Population Fragmented Nuclei (%): 25% and 9%
  Population Healthy Nuclei (%): 66% and 82%
  Population Hoechst High Intensity Objects (%): 2% and 0%
  Population Membrane Permeable-Phenotype (%): 5% and 11%
  Population Mitochondria Different-Phenotype (%): 1%
  Population Mitotic Cells (%): 16% and 22%
  Population Normal (%): 97% and 99%
  Population Pyknosed Nuclei (%): 7%
  Population Tubulin-Different-Phenotype (%): 1% and 8%
  Total Cell Count: 233 and 124
[2]
  Population Apoptotic (%): 91% and 100%
  Population Fragmented Nuclei (%): 22% and 18%
  Population Healthy Nuclei (%): 68% and 74%
  Population Hoechst High Intensity Objects (%): 2% and 0%
  Population Membrane Permeable-Phenotype (%): 4% and 8%
  Population Mitochondria Different-Phenotype (%): 3% and 6%
  Population Mitotic Cells (%): 8% and 0%
  Population Normal (%): 97% and 100%
  Population Pyknosed Nuclei (%): 9% and 8%
  Population Tubulin-Different-Phenotype (%): 2% and 8%
  Total Cell Count: 254 and 100
[3]
  Population Apoptotic (%): 70% and 66%
  Population Fragmented Nuclei (%): 23% and 12%
  Population Healthy Nuclei (%): 69% and 76%
  Population Hoechst High Intensity Objects (%): 3% and 2%
  Population Membrane Permeable-Phenotype (%): 6% and 9%
  Population Mitochondria Different-Phenotype (%): 3% and 2%
  Population Mitotic Cells (%): 29% and 33%
  Population Normal (%): 96% and 97%
  Population Pyknosed Nuclei (%): 7% and 10%
  Population Tubulin-Different-Phenotype (%): 3% and 4%
  Total Cell Count: 241 and 142
[4]
  Population Apoptotic (%): 96% and 91%
  Population Fragmented Nuclei (%): 18%
  Population Healthy Nuclei (%): 73% and 72%
  Population Hoechst High Intensity Objects (%): 2% and 0%
  Population Membrane Permeable-Phenotype (%): 6% and 7%
  Population Mitochondria Different-Phenotype (%): 3%
  Population Mitotic Cells (%): 4% and 8%
  Population Normal (%): 97% and 99%
  Population Pyknosed Nuclei (%): 8%
  Population Tubulin-Different-Phenotype (%): 4% and 3%
  Total Cell Count: 301 and 135
[5]
  Population Apoptotic (%): 97% and 94%
  Population Fragmented Nuclei (%): 18% and 14%
  Population Healthy Nuclei (%): 71% and 76%
  Population Hoechst High Intensity Objects (%): 2% and 4%
  Population Membrane Permeable-Phenotype (%): 5% and 6%
  Population Mitochondria Different-Phenotype (%): 2% and 1%
  Population Mitotic Cells (%): 2% and 5%
  Population Normal (%): 97% and 95%
  Population Pyknosed Nuclei (%): 10% and 9%
  Population Tubulin-Different-Phenotype (%): 2%
  Total Cell Count: 357 and 198
[6]
  Population Apoptotic (%): 89% and 94%
  Population Fragmented Nuclei (%): 14% and 16%
  Population Healthy Nuclei (%): 75% and 72%
  Population Hoechst High Intensity Objects (%): 3% and 4%
  Population Membrane Permeable-Phenotype (%): 7% and 9%
  Population Mitochondria Different-Phenotype (%): 3% and 7%
  Population Mitotic Cells (%): 10% and 5%
  Population Normal (%): 96% and 95%
  Population Pyknosed Nuclei (%): 9% and 10%
  Population Tubulin-Different-Phenotype (%): 3% and 7%
  Total Cell Count: 419 and 175

## CN(C)C(=O)Cn1cc(-c2ccc(-c3cncc4ccccc34)cc2)cn1
[1]
  Population Apoptotic (%): 68% and 69%
  Population Fragmented Nuclei (%): 22% and 18%
  Population Healthy Nuclei (%): 68% and 69%
  Population Hoechst High Intensity Objects (%): 3% and 0%
  Population Membrane Permeable-Phenotype (%): 8% and 6%
  Population Mitochondria Different-Phenotype (%): 4% and 2%
  Population Mitotic Cells (%): 31% and 30%
  Population Normal (%): 96% and 99%
  Population Pyknosed Nuclei (%): 9% and 11%
  Population Tubulin-Different-Phenotype (%): 5% and 3%
  Total Cell Count: 240 and 110
[2]
  Population Apoptotic (%): 66% and 100%
  Population Fragmented Nuclei (%): 21% and 18%
  Population Healthy Nuclei (%): 67% and 75%
  Population Hoechst High Intensity Objects (%): 5% and 3%
  Population Membrane Permeable-Phenotype (%): 20% and 22%
  Population Mitochondria Different-Phenotype (%): 12% and 19%
  Population Normal (%): 94% and 96%
  Population Pyknosed Nuclei (%): 10% and 5%
  Population Tubulin-Different-Phenotype (%): 14% and 23%
  Total Cell Count: 205 and 98
[3]
  Population Apoptotic (%): 100% and 90%
  Population Fragmented Nuclei (%): 21% and 15%
  Population Healthy Nuclei (%): 69% and 76%
  Population Hoechst High Intensity Objects (%): 3% and 1%
  Population Membrane Permeable-Phenotype (%): 5% and 8%
  Population Mitochondria Different-Phenotype (%): 2% and 6%
  Population Mitotic Cells (%): 0% and 9%
  Population Normal (%): 96% and 98%
  Population Pyknosed Nuclei (%): 8%
  Population Tubulin-Different-Phenotype (%): 4%
  Total Cell Count: 278 and 127
[4]
  Population Apoptotic (%): 54% and 80%
  Population Fragmented Nuclei (%): 25% and 11%
  Population Healthy Nuclei (%): 64% and 84%
  Population Hoechst High Intensity Objects (%): 3% and 2%
  Population Membrane Permeable-Phenotype (%): 19% and 16%
  Population Mitochondria Different-Phenotype (%): 9% and 15%
  Population Mitotic Cells (%): 45% and 20%
  Population Normal (%): 96% and 97%
  Population Pyknosed Nuclei (%): 9% and 4%
  Population Tubulin-Different-Phenotype (%): 10% and 14%
  Total Cell Count: 244 and 110
[5]
  Population Apoptotic (%): 87% and 88%
  Population Fragmented Nuclei (%): 18% and 20%
  Population Healthy Nuclei (%): 69% and 67%
  Population Hoechst High Intensity Objects (%): 2% and 3%
  Population Membrane Permeable-Phenotype (%): 6% and 12%
  Population Mitochondria Different-Phenotype (%): 3% and 9%
  Population Mitotic Cells (%): 12% and 11%
  Population Normal (%): 97% and 96%
  Population Pyknosed Nuclei (%): 12% and 11%
  Population Tubulin-Different-Phenotype (%): 4% and 9%
  Total Cell Count: 333 and 163
[6]
  Population Apoptotic (%): 74% and 92%
  Population Fragmented Nuclei (%): 22% and 21%
  Population Healthy Nuclei (%): 62% and 68%
  Population Hoechst High Intensity Objects (%): 2%
  Population Membrane Permeable-Phenotype (%): 15% and 20%
  Population Mitochondria Different-Phenotype (%): 8% and 14%
  Population Normal (%): 97%
  Population Pyknosed Nuclei (%): 14% and 9%
  Population Tubulin-Different-Phenotype (%): 8% and 16%
  Total Cell Count: 302 and 149

— ChEMBL document CHEMBL5724801, “EUbOPEN Chemogenomics Library - Multiplex” (2024)
